The values that follow come from ChEMBL document CHEMBL1149773, “Synthesis, determination of the lipophilicity, anticancer and antimicrobial properties of some fused 1,2,4-triazole derivatives” (Eur J Med Chem, 2008).

One may read the MIC as the lowest concentration found to suppress growth.

Data set [1] is described as follows: Lipophilicity, log kw in acetonitrile aqueous system at pH 3.5. In kind it is physicochemical. In short, it runs like this:
(§1)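 RP-HPLC on an octadecyl silica column (150 × 4.6 mm, 5 µm) at 22 ± 1 °C, flow 1.0 mL min⁻¹, UV detection at 254 nm. Mobile phase was methanol, acetonitrile or dioxane with water and 0.01 M phosphate buffer pH 3.5 containing 0.05 M DEA. log k_W was extrapolated to pure water by regression.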

Data set [2] can be described thus: Antiproliferative activity against human RPMI cells assessed as cell viability at 50 uM by MTT assay. The format is functional. The settings on record: read-out: Activity. In short, it runs like this: (§2)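 Log-phase cells, kept in supplemented RPMI 1640 (HSF in DMEM/10% FBS) at 37 °C, 5% CO2, were exposed 24 h to 1, 50 or 100 µM compound from DMSO. They were washed, given 0.5 mg/mL MTT in HEPES buffer pH 7.4 for 45 min at 37 °C, and formazan was dissolved in DMSO and read at 570 nm. Values are % viability versus control from three independent measurements.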
(In general: Formazan colour is commonly taken as a measure of viable cells.)

The nature of data set [3]: Lipophilicity, log kw in dioxane aqueous system at pH 3.5. In kind it is physicochemical. The settings on record: buffer. The procedure, abridged:
as §1

For data set [4], the system named is HeLa. In words: Antiproliferative activity against human HeLa cells assessed as cell viability at 50 uM by MTT assay. The conditions noted are these: read-out: Activity. In kind it is functional. In short, it runs like this: as §2
The nature of data set [5]: Antiproliferative activity against human RPMI cells assessed as cell viability at 100 uM by MTT assay. The settings on record: read-out: Activity. In kind it is functional. The procedure, abridged: as §2
Data set [6] is described as follows: Antiproliferative activity against human RPMI cells assessed as cell viability at 1 uM by MTT assay. The format is functional. The conditions noted are these: read-out: Activity. In short, it runs like this:
as §2

Data set [7] relates to HeLa. The experiment in a line: Antiproliferative activity against human HeLa cells assessed as cell viability at 100 uM by MTT assay. The format is functional. The conditions noted are these: read-out: Activity. The procedure, abridged:
as §2

Data set [8] in a line: Antiproliferative activity against human skin fibroblast assessed as cell viability at 1 uM by MTT assay. The format is cell-based. The conditions noted are these: human skin fibroblasts, read-out: Activity. The procedure, abridged:
as §2

The nature of data set [9]: Antiproliferative activity against human skin fibroblast assessed as cell viability at 100 uM by MTT assay. In kind it is cell-based. The conditions noted are these: human skin fibroblasts, read-out: Activity. The procedure, abridged: (§3)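 MTT viability assay on primary human skin fibroblasts grown in DMEM with 10% FBS and penicillin/streptomycin. Compounds were dissolved in DMSO and given at 1, 50 or 100 µM for 24 h. Cells were washed in HEPES-buffered medium (pH 7.4) and then given MTT 0.5 mg mL⁻¹ for 45 min at 37 °C. Formazan was dissolved in DMSO and read at 570 nm. Viability is % of control; three independent measurements.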

For data set [10], the system named is HeLa. In words: Antiproliferative activity against human HeLa cells assessed as cell viability at 1 uM by MTT assay. In kind it is functional. The conditions noted are these: read-out: Activity. The procedure, abridged: as §2
The nature of data set [11]: Antiproliferative activity against human skin fibroblast assessed as cell viability at 50 uM by MTT assay. In kind it is cell-based. The conditions noted are these: human skin fibroblasts, read-out: Activity. In short, it runs like this: as §3
The nature of data set [12]: Lipophilicity, log kw in methanol aqueous system at pH 3.5. In kind it is physicochemical. In short, it runs like this:
as §1

The subject of data set [13] is Staphylococcus aureus. In words: Antimicrobial activity against Staphylococcus aureus ATCC 25923 after 24 hrs by microdilution assay. The format is functional. The conditions noted are these: ATCC 25923, 24 h.
In data set [14] the test system is Proteus vulgaris. In words: Antimicrobial activity against Proteus vulgaris at 100 ug/mL by disc-diffusion method. The conditions noted are these: read-out: IZ. In kind it is functional. In short, it runs like this: (§4)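 Kirby–Bauer disc diffusion: 5 mm paper discs soaked in compound solution in DMSO (100 or 200 µg/mL; reference drugs 200 µg/mL) and laid on inoculated Mueller-Hinton agar (bacteria) or Sabouraud agar (C. albicans, Aspergillus). DMSO discs were the control. Plates ran 24 h at 35 °C. Inhibition zone diameter was scored 0–10 mm R, 11–16 mm I, 17–25 mm S; triplicate.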

The subject of data set [15] is Streptococcus pyogenes. The experiment in a line: Antimicrobial activity against Streptococcus pyogenes at 100 ug/mL by disc-diffusion method. In kind it is functional. The conditions noted are these: read-out: IZ. The procedure, abridged:
as §4

The test system of data set [16] is Klebsiella aerogenes. The experiment in a line: Antimicrobial activity against Enterobacter aerogenes at 100 ug/mL by disc-diffusion method. The conditions noted are these: read-out: IZ. In kind it is functional. In short, it runs like this: as §4
In data set [17] the test system is Staphylococcus aureus. In words: Antimicrobial activity against Staphylococcus aureus ATCC 25923 at 200 ug/mL by disc-diffusion method. In kind it is functional. The conditions noted are these: read-out: IZ. In short, it runs like this: as §4
Data set [18] concerns Klebsiella aerogenes. In words: Antimicrobial activity against Enterobacter aerogenes at 200 ug/mL by disc-diffusion method. The format is functional. The settings on record: read-out: IZ. The procedure, abridged:
as §4

Data set [19] relates to Staphylococcus aureus. The experiment in a line: Antimicrobial activity against Staphylococcus aureus ATCC 25923 at 100 ug/mL by disc-diffusion method. In kind it is functional. The settings on record: read-out: IZ. The procedure, abridged: as §4
Data set [20] has as its system Escherichia coli. The experiment in a line: Antimicrobial activity against Escherichia coli ATCC 25922 at 200 ug/mL by disc-diffusion method. The format is functional. The conditions noted are these: read-out: IZ. In short, it runs like this:
as §4
(In general: Agar diffusion results depend on both activity and mobility in agar.)

Data set [21] has as its system Candida albicans. The experiment in a line: Antimicrobial activity against Candida albicans ATCC 10231 at 100 ug/mL by disc-diffusion method. In kind it is functional. The conditions noted are these: read-out: IZ. In short, it runs like this:
as §4

Data set [22] deals with Pseudomonas aeruginosa. In words: Antimicrobial activity against Pseudomonas aeruginosa ATCC 27853 at 100 ug/mL by disc-diffusion method. The format is functional. The conditions noted are these: read-out: IZ. In short, it runs like this: as §4
Data set [23] has as its system Proteus vulgaris. In words: Antimicrobial activity against Proteus vulgaris at 200 ug/mL by disc-diffusion method. The format is functional. The settings on record: read-out: IZ. In short, it runs like this:
as §4

Data set [24] deals with Klebsiella pneumoniae. In words: Antimicrobial activity against Klebsiella pneumoniae at 100 ug/mL by disc-diffusion method. In kind it is functional. The conditions noted are these: read-out: IZ. In short, it runs like this:
as §4

Data set [25] relates to Streptococcus agalactiae. In words: Antimicrobial activity against Streptococcus agalactiae at 100 ug/mL by disc-diffusion method. In kind it is functional. The conditions noted are these: read-out: IZ. The procedure, abridged: as §4
The subject of data set [26] is Klebsiella pneumoniae. In words: Antimicrobial activity against Klebsiella pneumoniae at 200 ug/mL by disc-diffusion method. The settings on record: read-out: IZ. The format is functional. The procedure, abridged:
as §4

Data set [27] deals with Candida albicans. The experiment in a line: Antimicrobial activity against Candida albicans ATCC 10231 at 200 ug/mL by disc-diffusion method. In kind it is functional. The conditions noted are these: read-out: IZ. The procedure, abridged: as §4
Data set [28] concerns Streptococcus pyogenes. In words: Antimicrobial activity against Streptococcus pyogenes at 200 ug/mL by disc-diffusion method. In kind it is functional. The settings on record: read-out: IZ. In short, it runs like this:
as §4

Data set [29] relates to Pseudomonas aeruginosa. In words: Antimicrobial activity against Pseudomonas aeruginosa ATCC 27853 at 200 ug/mL by disc-diffusion method. The settings on record: read-out: IZ. The format is functional. In short, it runs like this:
as §4

For data set [30], the system named is Streptococcus agalactiae. In words: Antimicrobial activity against Streptococcus agalactiae at 200 ug/mL by disc-diffusion method. In kind it is functional. The settings on record: read-out: IZ. In short, it runs like this:
as §4

Data set [31] has as its system Aspergillus sp. The experiment in a line: Antimicrobial activity against Aspergillus sp. at 200 ug/mL by disc-diffusion method. The conditions noted are these: read-out: IZ. In kind it is functional. In short, it runs like this:
as §4

The test system of data set [32] is Aspergillus sp. The experiment in a line: Antimicrobial activity against Aspergillus sp. at 100 ug/mL by disc-diffusion method. In kind it is functional. The conditions noted are these: read-out: IZ. In short, it runs like this:
as §4

In data set [33] the test system is Staphylococcus epidermidis. In words: Antimicrobial activity against Staphylococcus epidermidis at 100 ug/mL by disc-diffusion method. The settings on record: read-out: IZ. The format is functional. In short, it runs like this:
as §4

For data set [34], the system named is Escherichia coli. The experiment in a line: Antimicrobial activity against Escherichia coli ATCC 25922 at 100 ug/mL by disc-diffusion method. The format is functional. The settings on record: read-out: IZ. The procedure, abridged: as §4
The subject of data set [35] is Staphylococcus epidermidis. The experiment in a line: Antimicrobial activity against Staphylococcus epidermidis at 200 ug/mL by disc-diffusion method. The conditions noted are these: read-out: IZ. In kind it is functional. In short, it runs like this:
as §4

≈ marks a conversion by molar mass, not a printed value.

With `Clc1ccc(OCc2nnc3n2CCN3c2ccc(Cl)cc2)cc1`, the values for the logKw in data set [1], in [3] and in [12] were 3.23, 3.41 and 4.38, respectively. The viability at 50 µM was 34.5% in [2], 56.3% in data set [4] and 63.8% in data set [11]. The viability at 100 µM was 34% in data set [5], 52.4% in data set [7] and 16.2% in data set [9]. Moreover, the viability at 1 µM came to 60.1% in [6], 88.7% in data set [8] and 63.2% in data set [10].
In the case of `Clc1ccc(N2CCn3cnnc32)cc1Cl`, the values for the logKw in data set [1], in data set [3] and in data set [12] were 2.11, 2.49 and 2.92, respectively.
In the case of `Cc1ccc(N2CCn3c(COc4ccc(Cl)cc4)nnc32)cc1`, the logKw in data set [1] worked out at 3.04; in [3], 3.55; in [12] it was 4.27. The viability at 50 µM was 39.5% in data set [2], 78.3% in [4] and 68.4% in data set [11]. For the same compound, the viability at 100 µM in data set [5] is 39.9%; in [7] it was 77.9%; in data set [9], 64.7%. In addition, the results for the viability at 1 µM in [6], in [8] and in data set [10] were 104%, 88.1% and 89%, respectively.
Consider `c1ccc(N2CCn3cnnc32)cc1`, for which the results for the logKw in [1], in data set [3] and in data set [12] were 1.37, 1.16 and 1.62, respectively. The figures for the viability at 50 µM in [2], in data set [4] and in data set [11] were 102%, 75.4% and 89.5%, respectively. The viability at 100 µM amounted to 97.6% in [5], 72.8% in [7] and 85.6% in [9]. Also, the viability at 1 µM was 99.3% in [6], 97.6% in data set [8] and 73.2% in data set [10].
In the case of `Cc1ccc(N2CCn3c(COc4ccc(Cl)cc4C)nnc32)cc1`, 44 µM (≈ 15.6 µg/mL) was the least that counted as inhibitory in [13] (MIC). Also, the zone of inhibition at 100 µg/mL was 0 mm in data set [14]; 0 mm in [15]; 0 mm in [16]; 11 mm in data set [19]; 0 mm in data set [21]; 0 mm in data set [22]. The zone of inhibition at 100 µg/mL was 0 mm in data set [24]; 0 mm in data set [25]; 0 mm in data set [32]; 11 mm in data set [33]; 0 mm in [34]. Moreover, the values for the logKw in data set [1], in data set [3] and in data set [12] were 1, 1.1 and 1.58, respectively. The zone of inhibition at 200 µg/mL in [17] worked out at 17 mm; in data set [18], 0 mm; in data set [20], 0 mm; in data set [23], 0 mm; in data set [26], 0 mm; in data set [27], 0 mm. In addition, the zone of inhibition at 200 µg/mL came out at 0 mm in data set [28]; 0 mm in data set [29]; 0 mm in data set [30]; 0 mm in data set [31]; 17 mm in data set [35]. For the same compound, the viability at 50 µM in data set [2] was found to be 27.7%; in [4], 75.2%; in data set [11], 56.9%. For the same compound, the viability at 100 µM in [5] worked out at 25.4%; in data set [7] it was 75.6%; in data set [9], 62.1%. Moreover, the viability at 1 µM in data set [6] amounted to 85.5%; in [8], 74.9%; in data set [10], 95.1%.
